Data reported in ChEMBL document CHEMBL5705890, “Antitumor activity of an allosteric inhibitor of centromere-associated protein-E” (Proc Natl Acad Sci U S A, 2010).

What was measured:
[1] = target: T1, Centromere-associated protein E (Homo sapiens, UniProt Q02224); assay: Inhibition of ATPase activity of C-terminal 6-his-tagged CENP-E (2 to 340 residues)(unknown origin) expressed in Escherichia coli BL21(DE3) in presence of ATP
[2] = target: T1, Centromere-associated protein E; assay: Uncompetitive-like binding affinity to C-terminal 6-his-tagged CENP-E (2 to 340 residues)(unknown origin) expressed in Escherichia coli BL21(DE3) assessed as apparent inhibition constant in presence of ATP; details: read-out: Ki(app)
[3] = target: T1, Centromere-associated protein E; assay: Inhibition of microtubule-stimulated ATPase activity of C-terminal 6-his-tagged CENP-E (2 to 340 residues)(unknown origin) expressed in Escherichia coli BL21(DE3) in presence of ATP
Procedure, shortened: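 Steady-state ATPase of CENP-E motor domain, residues 2–340 with C-terminal 6-His tag, expressed in E. coli BL21(DE3). Run at 1 nM enzyme, 500 μM ATP and 5 μM paclitaxel-stabilized microtubules in PEM25 (25 mM PIPES-K pH 6.8, 2 mM MgCl2, 1 mM EGTA) plus 10 μM paclitaxel. IC50 taken from concentration-response curves.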

[4] = target: T1, Centromere-associated protein E; assay: Uncompetitive binding affinity to microtubule-stimulated ATPase activity of C-terminal 6-his-tagged CENP-E (2 to 340 residues)(unknown origin) expressed in Escherichia coli BL21(DE3) assessed as apparent inhibition constant; details: read-out: Ki(app)
Procedure, shortened: (§1)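 CENP-E motor domain (residues 2–340, C-terminal 6-his, from E. coli BL21(DE3)) run in MT-stimulated ATPase with 500 μM ATP, 5 μM paclitaxel-stabilized MT, 1 nM enzyme in PEM25 buffer, pH 6.8. Apparent Ki taken from the concentration-response curves with explicit correction for enzyme concentration.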

[5] = target: Centromere-associated protein E (Homo sapiens, UniProt Q02224, I182L/K184T/T183A); assay: Binding affinity to human CENP-E I182L/T183A/K184T mutant assessed as inhibition constant
[6] = target: Centromere protein E (Canis lupus familiaris, UniProt A0A8P0P634); assay: Binding affinity to wild-type dog CENP-E assessed as inhibition constant
[7] = target: Centromere-associated protein E (Mus musculus, UniProt Q6RT24); assay: Binding affinity to wild-type mouse CENP-E assessed as inhibition constant
[8] = target: T1, Centromere-associated protein E; assay: Competitive-like binding affinity to C-terminal 6-his-tagged CENP-E (2 to 340 residues)(unknown origin) expressed in Escherichia coli BL21(DE3) assessed as apparent inhibition constant in presence of ATP; details: read-out: Ki(app)
[9] = target: T1, Centromere-associated protein E; assay: Binding affinity to wild-type human CENP-E assessed as inhibition constant; procedure, shortened: as §1

T1 sequence (Q02224 whole entry, the tested form may be a part): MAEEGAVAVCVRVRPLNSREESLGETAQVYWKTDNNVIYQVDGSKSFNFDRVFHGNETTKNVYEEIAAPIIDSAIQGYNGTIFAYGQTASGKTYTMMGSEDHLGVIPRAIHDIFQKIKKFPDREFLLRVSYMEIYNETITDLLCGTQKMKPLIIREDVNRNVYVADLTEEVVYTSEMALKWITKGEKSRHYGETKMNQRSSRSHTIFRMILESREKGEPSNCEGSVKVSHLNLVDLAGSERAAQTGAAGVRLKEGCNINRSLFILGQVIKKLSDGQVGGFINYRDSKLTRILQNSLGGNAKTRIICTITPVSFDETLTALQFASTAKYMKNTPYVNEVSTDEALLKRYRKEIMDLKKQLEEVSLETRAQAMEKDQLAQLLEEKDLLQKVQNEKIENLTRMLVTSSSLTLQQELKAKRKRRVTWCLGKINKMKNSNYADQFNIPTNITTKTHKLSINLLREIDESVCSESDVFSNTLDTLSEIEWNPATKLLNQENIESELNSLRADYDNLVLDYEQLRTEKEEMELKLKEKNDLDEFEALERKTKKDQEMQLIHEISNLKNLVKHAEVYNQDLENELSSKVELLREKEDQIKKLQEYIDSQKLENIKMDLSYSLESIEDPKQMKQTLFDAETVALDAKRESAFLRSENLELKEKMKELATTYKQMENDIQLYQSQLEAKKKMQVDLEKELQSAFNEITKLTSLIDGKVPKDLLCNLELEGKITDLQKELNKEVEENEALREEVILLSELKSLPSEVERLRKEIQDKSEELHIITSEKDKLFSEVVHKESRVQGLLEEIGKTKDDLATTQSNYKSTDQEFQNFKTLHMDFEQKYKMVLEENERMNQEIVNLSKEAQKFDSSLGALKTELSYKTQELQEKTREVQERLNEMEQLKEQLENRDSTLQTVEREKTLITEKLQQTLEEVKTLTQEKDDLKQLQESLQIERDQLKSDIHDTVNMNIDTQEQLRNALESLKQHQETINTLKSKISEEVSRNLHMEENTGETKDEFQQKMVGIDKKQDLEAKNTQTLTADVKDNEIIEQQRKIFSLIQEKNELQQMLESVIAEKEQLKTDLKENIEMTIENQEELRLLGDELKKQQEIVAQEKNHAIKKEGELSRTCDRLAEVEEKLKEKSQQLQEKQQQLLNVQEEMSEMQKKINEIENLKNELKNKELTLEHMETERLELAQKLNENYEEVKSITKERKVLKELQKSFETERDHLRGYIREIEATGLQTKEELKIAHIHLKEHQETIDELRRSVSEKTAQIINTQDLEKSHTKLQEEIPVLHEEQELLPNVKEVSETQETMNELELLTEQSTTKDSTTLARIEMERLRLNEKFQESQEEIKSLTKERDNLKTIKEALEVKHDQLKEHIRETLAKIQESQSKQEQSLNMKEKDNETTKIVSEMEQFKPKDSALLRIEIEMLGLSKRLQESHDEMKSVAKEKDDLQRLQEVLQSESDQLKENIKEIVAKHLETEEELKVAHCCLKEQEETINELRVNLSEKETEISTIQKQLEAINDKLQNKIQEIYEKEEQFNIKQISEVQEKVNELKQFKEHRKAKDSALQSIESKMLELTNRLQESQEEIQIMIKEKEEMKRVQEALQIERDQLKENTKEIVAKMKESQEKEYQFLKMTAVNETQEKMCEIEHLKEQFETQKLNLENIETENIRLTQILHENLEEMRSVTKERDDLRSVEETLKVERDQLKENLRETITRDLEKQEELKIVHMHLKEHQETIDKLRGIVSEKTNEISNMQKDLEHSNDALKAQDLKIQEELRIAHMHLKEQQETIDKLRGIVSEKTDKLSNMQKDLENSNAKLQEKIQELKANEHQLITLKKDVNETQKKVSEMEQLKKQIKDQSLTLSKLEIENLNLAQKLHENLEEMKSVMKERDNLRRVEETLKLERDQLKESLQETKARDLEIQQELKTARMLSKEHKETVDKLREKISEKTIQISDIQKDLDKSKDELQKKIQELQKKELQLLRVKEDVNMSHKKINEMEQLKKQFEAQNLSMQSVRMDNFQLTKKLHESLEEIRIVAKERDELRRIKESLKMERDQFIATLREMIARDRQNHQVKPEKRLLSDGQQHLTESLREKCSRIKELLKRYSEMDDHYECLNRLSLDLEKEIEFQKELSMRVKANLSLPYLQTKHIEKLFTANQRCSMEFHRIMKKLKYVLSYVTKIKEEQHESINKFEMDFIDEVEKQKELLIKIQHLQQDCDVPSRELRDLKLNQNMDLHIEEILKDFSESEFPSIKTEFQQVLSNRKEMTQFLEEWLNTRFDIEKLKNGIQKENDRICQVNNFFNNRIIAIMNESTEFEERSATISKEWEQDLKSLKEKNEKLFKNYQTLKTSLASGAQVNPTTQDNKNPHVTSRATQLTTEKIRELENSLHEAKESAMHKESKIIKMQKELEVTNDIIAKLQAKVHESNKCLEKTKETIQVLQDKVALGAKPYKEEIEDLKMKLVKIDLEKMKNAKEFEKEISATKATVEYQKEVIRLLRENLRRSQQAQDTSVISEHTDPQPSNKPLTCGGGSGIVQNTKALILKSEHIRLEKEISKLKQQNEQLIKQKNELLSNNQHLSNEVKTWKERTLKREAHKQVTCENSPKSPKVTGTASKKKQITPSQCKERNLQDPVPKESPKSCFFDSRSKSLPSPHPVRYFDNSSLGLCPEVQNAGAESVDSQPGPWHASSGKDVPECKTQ
Sequence of Centromere protein E (A0A8P0P634 whole entry): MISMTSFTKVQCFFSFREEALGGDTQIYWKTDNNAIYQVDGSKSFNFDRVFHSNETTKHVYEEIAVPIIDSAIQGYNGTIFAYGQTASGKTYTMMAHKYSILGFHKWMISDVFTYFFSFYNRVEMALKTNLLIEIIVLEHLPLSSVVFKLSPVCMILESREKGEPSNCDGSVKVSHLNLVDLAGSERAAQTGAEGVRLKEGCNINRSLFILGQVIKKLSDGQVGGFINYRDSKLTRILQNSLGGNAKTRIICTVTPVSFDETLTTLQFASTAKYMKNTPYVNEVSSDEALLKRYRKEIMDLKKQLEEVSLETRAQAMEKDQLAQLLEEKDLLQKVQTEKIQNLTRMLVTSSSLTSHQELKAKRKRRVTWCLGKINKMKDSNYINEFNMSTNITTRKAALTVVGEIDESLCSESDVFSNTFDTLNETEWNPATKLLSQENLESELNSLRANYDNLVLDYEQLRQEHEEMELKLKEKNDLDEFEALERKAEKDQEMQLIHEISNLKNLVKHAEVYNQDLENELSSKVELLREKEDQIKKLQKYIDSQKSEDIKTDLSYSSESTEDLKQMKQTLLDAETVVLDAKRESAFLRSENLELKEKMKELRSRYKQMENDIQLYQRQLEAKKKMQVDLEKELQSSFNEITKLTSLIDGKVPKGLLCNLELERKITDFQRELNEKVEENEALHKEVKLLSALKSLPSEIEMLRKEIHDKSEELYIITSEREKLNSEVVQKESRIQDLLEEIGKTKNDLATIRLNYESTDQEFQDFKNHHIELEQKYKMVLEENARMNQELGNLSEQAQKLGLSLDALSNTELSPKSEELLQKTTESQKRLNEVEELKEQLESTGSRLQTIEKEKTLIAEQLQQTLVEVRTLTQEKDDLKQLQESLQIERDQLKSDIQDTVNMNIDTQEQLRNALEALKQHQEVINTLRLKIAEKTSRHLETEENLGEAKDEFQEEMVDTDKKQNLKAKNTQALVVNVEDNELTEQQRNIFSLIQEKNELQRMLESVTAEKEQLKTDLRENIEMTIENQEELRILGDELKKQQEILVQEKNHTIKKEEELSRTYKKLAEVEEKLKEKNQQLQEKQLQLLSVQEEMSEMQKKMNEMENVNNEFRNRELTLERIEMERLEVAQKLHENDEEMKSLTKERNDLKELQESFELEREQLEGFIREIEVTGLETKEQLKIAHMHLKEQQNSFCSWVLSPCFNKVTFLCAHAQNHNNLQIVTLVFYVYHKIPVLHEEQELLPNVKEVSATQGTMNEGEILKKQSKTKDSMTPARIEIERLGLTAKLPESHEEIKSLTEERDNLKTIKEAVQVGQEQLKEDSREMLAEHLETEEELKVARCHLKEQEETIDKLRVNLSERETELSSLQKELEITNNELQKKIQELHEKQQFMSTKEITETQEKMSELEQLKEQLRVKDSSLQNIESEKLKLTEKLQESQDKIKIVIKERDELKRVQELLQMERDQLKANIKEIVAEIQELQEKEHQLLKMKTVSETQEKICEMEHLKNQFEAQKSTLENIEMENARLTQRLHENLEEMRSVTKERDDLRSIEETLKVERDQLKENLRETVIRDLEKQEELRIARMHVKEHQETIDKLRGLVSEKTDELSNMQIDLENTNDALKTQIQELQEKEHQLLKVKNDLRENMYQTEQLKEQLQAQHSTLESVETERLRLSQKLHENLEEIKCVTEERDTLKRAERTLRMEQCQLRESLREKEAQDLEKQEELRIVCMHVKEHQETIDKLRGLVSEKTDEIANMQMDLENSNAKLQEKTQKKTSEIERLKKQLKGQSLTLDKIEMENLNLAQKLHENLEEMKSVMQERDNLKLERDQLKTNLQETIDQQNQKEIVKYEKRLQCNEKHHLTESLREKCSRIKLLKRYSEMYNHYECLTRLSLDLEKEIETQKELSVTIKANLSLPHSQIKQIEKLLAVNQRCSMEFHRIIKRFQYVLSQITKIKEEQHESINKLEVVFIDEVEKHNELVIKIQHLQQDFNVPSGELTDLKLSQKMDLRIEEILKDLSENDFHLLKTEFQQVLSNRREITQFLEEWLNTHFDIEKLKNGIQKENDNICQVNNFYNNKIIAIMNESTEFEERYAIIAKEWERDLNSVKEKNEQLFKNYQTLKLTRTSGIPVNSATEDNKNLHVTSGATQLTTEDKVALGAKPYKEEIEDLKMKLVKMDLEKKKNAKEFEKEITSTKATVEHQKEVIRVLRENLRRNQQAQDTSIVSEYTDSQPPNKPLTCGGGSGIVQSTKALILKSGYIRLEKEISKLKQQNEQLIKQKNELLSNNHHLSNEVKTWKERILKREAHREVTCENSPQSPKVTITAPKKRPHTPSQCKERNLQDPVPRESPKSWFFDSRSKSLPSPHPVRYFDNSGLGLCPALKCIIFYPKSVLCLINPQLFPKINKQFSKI
Sequence of Centromere-associated protein E (Homo sapiens, UniProt Q02224, I182L/K184T/T183A) (Q02224 whole entry I182L/T183A/K184T): as the sequence (Q02224 whole entry, the tested form may be a part) above, with I182L, T183A, K184T counted along it

IC50 [1] | Ki [2] | IC50 [3] | Ki [4] | Ki [5] | Ki [6] | Ki [7] | Ki [8] | Ki [9] | SMILES
7370 nM | 4.2 nM | 3.7 nM | 4.7 nM |  |  |  |  |  | Cc1cccn2cc(-c3ccc(C[C@@H](CCO)NC(=O)c4ccc(OC(C)C)c(C#N)c4)cc3)nc12
 |  | 550 nM |  | 73 nM | 2.4 nM | 89 nM | 4400 nM | 4.2 nM | CNC(=O)C(Cc1ccc(C(=O)c2ccccc2)cc1)NC(=O)c1ccc(OC(C)C)c(Cl)c1 (stereo not given)
